Assay [1] concerns Escherichia coli. Briefly: Minimum inhibitory concentration against Escherichia coli DC2 (inoculum, 10e4 cfu per spot). The assay is classed as functional. The method, boiled down: (§1)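 MIC in µg/mL, determined in Jewell and Permain growth medium with spot inoculation at 10^4 cfu per spot. P99 is described as a constitutive type I lactamase producer.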
Assay [2] has as its system Escherichia coli. Kind of assay: Minimum inhibitory concentration against Escherichia coli DCO (inoculum, 10e4 cfu per spot). It is filed as functional. The method, boiled down: as §1
The test system of assay [3] is Escherichia coli. Briefly: Minimum inhibitory concentration against Escherichia coli A8 (inoculum, 10e5 cfu per spot). The assay is classed as functional. In short, it runs like this:
(§2)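 MIC in µg/mL, determined in Jewell and Permain growth medium with spot inoculation at 10^5 cfu per spot.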

Assay [4] relates to Enterobacter cloacae. Briefly: Minimum inhibitory concentration against Enterobacter cloacae A13 (inoculum, 10e5 cfu per spot). The assay is classed as functional. In short, it runs like this:
as §2

The subject of assay [5] is Enterobacter cloacae. Briefly: Minimum inhibitory concentration against Enterobacter cloacae P99 (inoculum, 10e4 cfu per spot). The assay is classed as functional. The method, boiled down: as §1
For assay [6], the system named is Klebsiella aerogenes. Kind of assay: Minimum inhibitory concentration against Klebsiella aerogenes X5L (inoculum, 10e4 cfu per spot). The assay is classed as functional. In short, it runs like this: as §1
In assay [7] the test system is Klebsiella aerogenes. Briefly: Minimum inhibitory concentration against Klebsiella aerogenes X6 (inoculum, 10e4 cfu per spot). It is filed as functional. In short, it runs like this:
as §1

For assay [8], the system named is Klebsiella pneumoniae. Kind of assay: Minimum inhibitory concentration against Klebsiella pneumoniae A24 (inoculum, 10e5 cfu per spot). It is filed as functional. The method, boiled down:
as §2

For assay [9], the system named is Proteus mirabilis. Briefly: Minimum inhibitory concentration against Proteus mirabilis A18 (inoculum, 10e5 cfu per spot). The assay is classed as functional. In short, it runs like this:
as §2

Assay [10] deals with Pseudomonas aeruginosa. Briefly: Minimum inhibitory concentration against Pseudomonas aeruginosa A21 (inoculum, 10e5 cfu per spot). The assay is classed as functional. The method, boiled down: as §2
Assay [11] concerns Staphylococcus aureus. Kind of assay: Minimum inhibitory concentration against Staphylococcus aureus A4 (inoculum, 10e5 cfu per spot). It is filed as functional. The method, boiled down:
as §2

Assay [12] has as its system Staphylococcus aureus. Kind of assay: Minimum inhibitory concentration against Staphylococcus aureus A6 (inoculum, 10e5 cfu per spot). The assay is classed as functional. The method, boiled down: as §2
Assay [13] deals with Streptococcus pyogenes. Briefly: Minimum inhibitory concentration against Streptococcus pyogenes (inoculum, 10e5 cfu per spot) A1. It is filed as functional. In short, it runs like this:
as §2

Assay [14] relates to Serratia marcescens. Briefly: Minimum inhibitory concentration against Serratia marcescens A16 (inoculum, 10e5 cfu per spot). It is filed as functional. The method, boiled down: as §2
Assay [15] deals with Enterobacter cloacae. Briefly: Minimum inhibitory concentration against Enterobacter cloacae P99 (inoculum, 10e4 cfu per spot)(type I lactamase producer). The assay is classed as functional. The method, boiled down: as §1
For assay [16], the system named is Escherichia coli. Briefly: Minimum inhibitory concentration against Escherichia coli X4 (inoculum, 10e4 cfu per spot).
Assay [17] has as its system Proteus vulgaris. Kind of assay: Minimum inhibitory concentration against Proteus vulgaris Pv9 (inoculum, 10e5 cfu per spot).
Assay [18] has as its system Escherichia coli. Kind of assay: Minimum inhibitory concentration against Escherichia coli TEM X3 (inoculum, 10e4 cfu per spot)(TEM I type lactamase producer).

Drawing on ChEMBL document CHEMBL1125626, “Synthesis and structure-activity relationship of new cephalosporins with amino heterocycles at C-7. Dependence of the antibacterial spectrum and beta-lactamase stability on the pKa of the C-7 heterocycle” (1991), this text covers MIC for five molecules.

Structures are written as SMILES. Values after ≈ are worked out from the molar mass of the structure shown. Where only a bound is given, the exact number is not on record here.

In general, MIC refers to the smallest concentration in the dilution series that meets the test's criterion for growth inhibition. A low value points to a more susceptible organism.

With `CC1=C(C(=O)OC(c2ccccc2)c2ccccc2)N2C(=O)[C@@H](NC3=NC(c4ccc(O)c(O)c4)CN3)C2SC1` (stereo not given in full), the MIC in assay [1] was 2 µg/mL (≈ 3.59 µM); in assay [2], 4 µg/mL (≈ 7.19 µM); in assay [3], 4 µg/mL (≈ 7.19 µM); in [4], above 256 µg/mL; in assay [5], 2 µg/mL (≈ 3.59 µM); in [6], 8 µg/mL (≈ 14.4 µM). Besides, the MIC in assay [7] is 4 µg/mL (≈ 7.19 µM); in assay [8] it was above 256 µg/mL; in assay [9], above 256 µg/mL; in [10], above 256 µg/mL; in assay [11], above 256 µg/mL; in assay [12] it was above 256 µg/mL. In addition, the MIC in assay [13] was above 256 µg/mL; in assay [14], above 256 µg/mL; in assay [15] it was 4 µg/mL (≈ 7.19 µM); in assay [16] it was 2 µg/mL (≈ 3.59 µM); in [17], above 256 µg/mL; in assay [18], 2 µg/mL (≈ 3.59 µM).

For the molecule `CC1(C)S[C@@H]2[C@H](/N=C/N3CCCCCC3)C(=O)N2[C@H]1C(=O)O` [AMDINOCILLIN], the MIC in [1] was found to be 0.004 µg/mL (≈ 0.0123 µM); in [2], 0.03 µg/mL (≈ 0.0922 µM); in [3], 0.06 µg/mL (≈ 0.184 µM); in assay [4], 0.25 µg/mL (≈ 0.768 µM); in [5], 0.03 µg/mL (≈ 0.0922 µM); in [6], 4 µg/mL (≈ 12.3 µM). For the same molecule, the MIC in [7] is 0.12 µg/mL (≈ 0.369 µM); in assay [8], 0.03 µg/mL (≈ 0.0922 µM); in [9], 32 µg/mL (≈ 98.3 µM); in [10], above 256 µg/mL; in [11], above 256 µg/mL; in assay [12], 16 µg/mL (≈ 49.2 µM). Further, the MIC in [13] amounted to 16 µg/mL (≈ 49.2 µM); in [14] it was 128 µg/mL (≈ 393 µM); in assay [15] it was 0.06 µg/mL (≈ 0.184 µM); in assay [16], 0.03 µg/mL (≈ 0.0922 µM); in assay [17], 64 µg/mL (≈ 197 µM); in assay [18], 1 µg/mL (≈ 3.07 µM).

For the molecule `Cn1nnnc1SCC1=C(C(=O)OC(c2ccccc2)c2ccccc2)N2C(=O)[C@@H](Nc3nc4cc(O)ccc4[nH]3)C2SC1` (stereo not given in full), the MIC is below 0.03 µg/mL in assay [1]; 0.12 µg/mL (≈ 0.191 µM) in assay [2]; 0.25 µg/mL (≈ 0.399 µM) in assay [3]; above 256 µg/mL in assay [4]; 0.25 µg/mL (≈ 0.399 µM) in [5]; 64 µg/mL (≈ 102 µM) in [6]. Besides, the MIC in [7] was 0.25 µg/mL (≈ 0.399 µM); in [8] it was 4 µg/mL (≈ 6.38 µM); in [9] it was 0.5 µg/mL (≈ 0.798 µM); in assay [10], above 256 µg/mL; in assay [11], 16 µg/mL (≈ 25.5 µM); in assay [12], 2 µg/mL (≈ 3.19 µM). For the same molecule, the MIC in assay [13] came out at 0.5 µg/mL (≈ 0.798 µM); in assay [14], 64 µg/mL (≈ 102 µM); in [15], 32 µg/mL (≈ 51.1 µM); in [16], 0.12 µg/mL (≈ 0.191 µM); in assay [17] it was 16 µg/mL (≈ 25.5 µM); in assay [18], 1 µg/mL (≈ 1.6 µM).

On to `Cn1nnnc1SCC1=C(C(=O)OC(c2ccccc2)c2ccccc2)N2C(=O)[C@@H](Nc3nc4ccccc4[nH]3)C2SC1` (stereo not given in full), for which the MIC was 0.016 µg/mL (≈ 0.0262 µM) in assay [1]; 0.5 µg/mL (≈ 0.819 µM) in assay [2]; 0.5 µg/mL (≈ 0.819 µM) in assay [3]; above 128 µg/mL in assay [4]; 0.5 µg/mL (≈ 0.819 µM) in [5]; 128 µg/mL (≈ 210 µM) in assay [6]. Also, the MIC in [7] was 2 µg/mL (≈ 3.27 µM); in assay [8], 0.5 µg/mL (≈ 0.819 µM); in assay [9], 0.25 µg/mL (≈ 0.409 µM); in [10], above 128 µg/mL; in [11], 128 µg/mL (≈ 210 µM); in [12], 4 µg/mL (≈ 6.55 µM). Moreover, the MIC was found to be 0.5 µg/mL (≈ 0.819 µM) in [13]; 64 µg/mL (≈ 105 µM) in assay [14]; 64 µg/mL (≈ 105 µM) in assay [15]; 0.5 µg/mL (≈ 0.819 µM) in [16]; 8 µg/mL (≈ 13.1 µM) in assay [17]; 4 µg/mL (≈ 6.55 µM) in assay [18].

Take `CC(=O)OCC1=C(C(=O)OC(c2ccccc2)c2ccccc2)N2C(=O)[C@@H](Nc3nc4c(C)cccc4[nH]3)C2SC1` (stereo not given in full): the MIC is 0.25 µg/mL (≈ 0.44 µM) in assay [1]; 8 µg/mL (≈ 14.1 µM) in assay [2]; 16 µg/mL (≈ 28.1 µM) in [3]; at least 128 µg/mL in assay [4]; 32 µg/mL (≈ 56.3 µM) in assay [5]; at least 128 µg/mL in assay [6]. Moreover, the MIC in [7] was 16 µg/mL (≈ 28.1 µM); in assay [8], 8 µg/mL (≈ 14.1 µM); in assay [9], 8 µg/mL (≈ 14.1 µM); in [10], at least 128 µg/mL; in assay [11], 8 µg/mL (≈ 14.1 µM); in assay [12], 4 µg/mL (≈ 7.03 µM). The MIC was 8 µg/mL (≈ 14.1 µM) in assay [13]; at least 128 µg/mL in assay [14]; at least 128 µg/mL in [15]; 8 µg/mL (≈ 14.1 µM) in assay [16]; at least 128 µg/mL in assay [17]; 32 µg/mL (≈ 56.3 µM) in assay [18].
